The structures appear in SMILES notation.

In assay [1] the target is T1, Metabotropic glutamate receptor 6 (Homo sapiens, UniProt O15303). The assay is described as follows: Agonistic activity at mGlu6 receptor expressed in CHO cells. The assay is classed as functional, cell-based. The gist of the method: (§1)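 CHO cells expressing the receptor were kept at 37 °C in DMEM with 2 mM glutamine, 1% proline and 10% dialyzed FCS, and plated 2 days before assay. Cells were incubated 10 min in PBS with ligand, 10 µM forskolin and 1 mM IBMX, and cAMP was measured by RIA. Agonism is inhibition of forskolin-induced cAMP versus buffer-only control.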
T1 sequence (O15303 whole entry): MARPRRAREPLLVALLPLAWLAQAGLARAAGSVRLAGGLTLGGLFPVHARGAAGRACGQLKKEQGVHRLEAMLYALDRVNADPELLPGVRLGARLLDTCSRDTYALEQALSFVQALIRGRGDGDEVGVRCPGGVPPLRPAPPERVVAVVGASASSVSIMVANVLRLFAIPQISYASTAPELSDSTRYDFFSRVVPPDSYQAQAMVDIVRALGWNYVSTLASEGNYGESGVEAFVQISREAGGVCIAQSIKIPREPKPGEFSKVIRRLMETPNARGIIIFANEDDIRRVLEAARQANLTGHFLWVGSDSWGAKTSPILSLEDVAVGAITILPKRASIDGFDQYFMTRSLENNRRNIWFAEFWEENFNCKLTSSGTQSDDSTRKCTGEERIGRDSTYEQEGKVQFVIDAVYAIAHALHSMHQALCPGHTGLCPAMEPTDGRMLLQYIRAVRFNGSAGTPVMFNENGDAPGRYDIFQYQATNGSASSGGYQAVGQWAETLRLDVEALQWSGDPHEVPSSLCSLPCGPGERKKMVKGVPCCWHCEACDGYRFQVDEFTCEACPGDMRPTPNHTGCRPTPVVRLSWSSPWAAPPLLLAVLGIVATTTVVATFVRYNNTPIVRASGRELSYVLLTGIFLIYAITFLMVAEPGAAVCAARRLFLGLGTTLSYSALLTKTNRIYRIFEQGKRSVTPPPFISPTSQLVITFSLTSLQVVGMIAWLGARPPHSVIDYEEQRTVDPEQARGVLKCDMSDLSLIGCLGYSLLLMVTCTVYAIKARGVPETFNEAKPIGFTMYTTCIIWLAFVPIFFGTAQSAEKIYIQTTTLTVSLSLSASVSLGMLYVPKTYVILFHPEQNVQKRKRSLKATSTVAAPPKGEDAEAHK

Assay [2] addresses T2, Metabotropic glutamate receptor 2 (Homo sapiens, UniProt Q14416). Nature of the assay: Agonistic activity at mGlu2 receptor expressed in CHO cells. Format: functional, cell-based. The method, boiled down: as §1
Assay [3] has as its target T3, Metabotropic glutamate receptor 4 (Homo sapiens, UniProt Q14833). Nature of the assay: Agonistic activity at mGlu4a receptor expressed in CHO cells. Format: functional, cell-based. The gist of the method: as §1
Assay [4] concerns the target T4, Metabotropic glutamate receptor 1 (Homo sapiens, UniProt Q13255). The assay is described as follows: Agonistic activity at mGlu1-alpha receptor expressed in CHO cells. Format: functional, cell-based.
Assay [5] has as its target T1, Metabotropic glutamate receptor 6. The assay is described as follows: Agonist activity of the compound at Metabotropic Excitatory Amino acid Receptors Expressed in CHO cells. mGlu6. Format: functional, cell-based. The gist of the method:
(§2)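 CHO cells expressing mGlu2, mGlu4a or mGlu6, seeded 2 days before assay. Incubated 10 min in PBS with ligand, 10 µM forskolin and 1 mM IBMX. […] EC50 from dose-response, mean ± SEM of at least two independent experiments.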

The target in assay [6] is T2, Metabotropic glutamate receptor 2. Nature of the assay: Agonist activity of the compound at Metabotropic Excitatory Amino acid Receptors Expressed in CHO cells. mGlu2. Format: functional, cell-based. The method, boiled down: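 CHO cells expressing mGlu2, mGlu4a or mGlu6, seeded 2 days before assay. Incubated 10 min in PBS with ligand, 10 µM forskolin and 1 mM IBMX. EC50 from dose-response, mean ± SEM of at least two independent experiments.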

Assay [7] concerns the target T4, Metabotropic glutamate receptor 1. The assay is described as follows: Agonist activity of the compound at Metabotropic Excitatory Amino acid Receptors Expressed in CHO cells. mGlu1-alpha. The assay is classed as functional, cell-based. The method, boiled down:
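CHO cells stably expressing mGlu1α, seeded 2 days before assay and labelled with [3H]inositol (1 µCi/mL) for 24 h. Ligand in PBS-LiCl for 20 min; total [3H]inositol mono-, bis- and trisphosphates by ion-exchange chromatography, fold over buffer-only control. EC50 from dose-response, mean ± SEM of at least two independent experiments.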

Assay [8] has as its target Glutamate receptor ionotropic, kainate. Nature of the assay: The compound was evaluated for agonist to competitive inhibition of radioligand ([3H]- kainic acid ) at Ionotropic glutamate receptor kainate. Format: functional.
In assay [9] the target is Glutamate receptor ionotropic, AMPA (Rattus norvegicus, UniProt P19490+P19491+P19492+P19493). Nature of the assay: Agonistic activity at Ionotropic glutamate receptor AMPA of rat brain membrane using [3H]AMPA as radioligand. The assay is classed as functional.
Assay [10] addresses Glutamate NMDA receptor. Nature of the assay: The compound was evaluated for agonist activity at NMDA receptor in rat cortical wedge preparation. The assay is classed as functional. The method, boiled down:
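Rat cortical wedge under superfusion. Test and standard compounds were dissolved in the superfusion medium, and the potential difference between the recording and reference electrodes was charted.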

For assay [11], the target named is Glutamate NMDA receptor. Nature of the assay: Agonistic activity at NMDA receptor of rat brain membrane using [3H]MK-801 as radioligand. Format: functional. The method, boiled down:
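Rat brain membranes were prepared per Ransom and Stec. [3H]MK-801 binding was run on fully stimulated membranes, with incubation lengthened to 4 h.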

The target in assay [12] is T3, Metabotropic glutamate receptor 4. The assay is described as follows: Agonist activity of the compound at Metabotropic Excitatory Amino acid Receptors Expressed in CHO cells. mGlu4a. Format: functional, cell-based. The gist of the method: as §2

T4 sequence (Q13255 whole entry): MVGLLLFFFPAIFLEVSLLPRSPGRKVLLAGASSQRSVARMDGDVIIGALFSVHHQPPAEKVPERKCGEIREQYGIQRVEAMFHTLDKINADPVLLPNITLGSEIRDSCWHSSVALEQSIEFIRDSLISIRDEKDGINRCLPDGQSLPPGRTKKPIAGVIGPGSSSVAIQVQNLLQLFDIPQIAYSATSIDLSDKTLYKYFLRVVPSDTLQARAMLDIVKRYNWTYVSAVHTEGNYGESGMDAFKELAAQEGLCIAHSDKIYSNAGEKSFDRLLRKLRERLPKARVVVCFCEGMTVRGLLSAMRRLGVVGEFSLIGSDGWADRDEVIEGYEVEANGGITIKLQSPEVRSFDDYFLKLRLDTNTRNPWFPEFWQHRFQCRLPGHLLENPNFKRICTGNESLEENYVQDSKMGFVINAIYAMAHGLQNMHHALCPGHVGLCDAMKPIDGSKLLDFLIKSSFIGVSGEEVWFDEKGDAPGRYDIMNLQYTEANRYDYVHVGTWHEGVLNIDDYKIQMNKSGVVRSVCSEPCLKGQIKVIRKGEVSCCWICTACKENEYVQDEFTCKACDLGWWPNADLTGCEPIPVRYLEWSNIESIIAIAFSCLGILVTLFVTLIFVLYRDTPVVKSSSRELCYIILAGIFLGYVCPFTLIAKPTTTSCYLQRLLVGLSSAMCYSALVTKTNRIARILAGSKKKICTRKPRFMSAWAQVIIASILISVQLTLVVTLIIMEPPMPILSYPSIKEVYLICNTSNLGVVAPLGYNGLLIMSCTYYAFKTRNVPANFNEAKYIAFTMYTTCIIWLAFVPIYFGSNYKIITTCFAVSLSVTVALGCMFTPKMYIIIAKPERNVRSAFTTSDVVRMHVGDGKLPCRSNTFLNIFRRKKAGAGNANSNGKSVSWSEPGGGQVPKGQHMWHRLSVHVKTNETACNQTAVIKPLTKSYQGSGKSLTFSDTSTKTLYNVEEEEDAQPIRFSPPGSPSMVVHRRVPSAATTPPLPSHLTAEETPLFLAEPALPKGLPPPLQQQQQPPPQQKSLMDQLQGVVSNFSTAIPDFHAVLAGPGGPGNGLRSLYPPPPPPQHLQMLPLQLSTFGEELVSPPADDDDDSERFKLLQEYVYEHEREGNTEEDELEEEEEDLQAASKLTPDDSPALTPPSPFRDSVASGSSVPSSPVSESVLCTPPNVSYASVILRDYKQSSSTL
T2 sequence (Q14416 whole entry): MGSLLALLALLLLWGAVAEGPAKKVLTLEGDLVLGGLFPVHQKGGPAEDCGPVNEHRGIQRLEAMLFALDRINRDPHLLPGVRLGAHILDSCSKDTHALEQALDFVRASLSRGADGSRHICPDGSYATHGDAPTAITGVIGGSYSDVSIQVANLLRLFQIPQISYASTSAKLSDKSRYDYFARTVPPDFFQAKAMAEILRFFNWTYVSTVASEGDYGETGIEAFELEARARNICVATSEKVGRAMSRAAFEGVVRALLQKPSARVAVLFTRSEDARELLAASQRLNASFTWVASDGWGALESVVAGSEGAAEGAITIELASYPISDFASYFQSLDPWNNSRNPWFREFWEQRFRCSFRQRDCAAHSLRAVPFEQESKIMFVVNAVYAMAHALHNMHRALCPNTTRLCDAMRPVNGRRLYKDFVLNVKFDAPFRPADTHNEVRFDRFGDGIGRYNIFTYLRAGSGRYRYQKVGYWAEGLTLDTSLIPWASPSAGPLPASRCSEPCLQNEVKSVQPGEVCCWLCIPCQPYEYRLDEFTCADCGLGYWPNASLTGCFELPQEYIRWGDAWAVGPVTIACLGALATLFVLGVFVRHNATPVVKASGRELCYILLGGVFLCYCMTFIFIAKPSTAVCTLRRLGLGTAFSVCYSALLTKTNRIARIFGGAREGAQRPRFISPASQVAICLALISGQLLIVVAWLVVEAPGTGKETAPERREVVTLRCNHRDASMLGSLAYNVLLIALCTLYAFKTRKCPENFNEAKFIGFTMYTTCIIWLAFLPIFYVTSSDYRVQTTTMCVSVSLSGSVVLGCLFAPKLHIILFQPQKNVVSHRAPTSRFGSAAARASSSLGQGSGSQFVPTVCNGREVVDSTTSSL
T3 sequence (Q14833 whole entry): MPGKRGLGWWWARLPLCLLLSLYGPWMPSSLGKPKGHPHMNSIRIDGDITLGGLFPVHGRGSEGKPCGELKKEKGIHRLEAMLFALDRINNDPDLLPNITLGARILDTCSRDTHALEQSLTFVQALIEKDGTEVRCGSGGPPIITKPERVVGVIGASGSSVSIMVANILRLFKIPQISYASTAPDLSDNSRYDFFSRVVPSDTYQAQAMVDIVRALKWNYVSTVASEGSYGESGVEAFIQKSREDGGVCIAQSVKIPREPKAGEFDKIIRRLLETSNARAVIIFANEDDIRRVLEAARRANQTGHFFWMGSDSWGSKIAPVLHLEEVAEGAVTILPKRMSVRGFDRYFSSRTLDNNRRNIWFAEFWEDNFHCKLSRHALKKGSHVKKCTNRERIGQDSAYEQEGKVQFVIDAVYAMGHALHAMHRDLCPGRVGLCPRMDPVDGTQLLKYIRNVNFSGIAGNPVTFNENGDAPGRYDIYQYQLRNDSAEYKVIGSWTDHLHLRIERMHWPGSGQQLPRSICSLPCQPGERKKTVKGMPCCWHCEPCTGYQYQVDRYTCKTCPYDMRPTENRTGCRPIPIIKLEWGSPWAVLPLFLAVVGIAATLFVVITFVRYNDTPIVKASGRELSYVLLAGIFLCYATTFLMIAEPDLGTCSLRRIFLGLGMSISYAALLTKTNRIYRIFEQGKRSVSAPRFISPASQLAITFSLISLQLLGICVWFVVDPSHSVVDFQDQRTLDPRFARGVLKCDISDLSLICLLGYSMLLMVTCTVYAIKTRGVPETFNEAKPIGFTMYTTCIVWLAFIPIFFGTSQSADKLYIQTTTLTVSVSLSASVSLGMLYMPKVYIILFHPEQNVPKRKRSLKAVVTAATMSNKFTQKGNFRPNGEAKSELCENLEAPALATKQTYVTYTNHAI

For `Cc1onc(O)c1CCC(N)C(=O)O` (stereo not drawn), the EC50 in [1] is 82 µM; in assay [2], over 1000 µM; in [3], over 3000 µM; in assay [4], over 1000 µM.
Regarding `NC(CCCCC(=O)O)C(=O)O` (stereo not drawn), the EC50 in assay [1], in assay [2] and in assay [4] was over 1000 µM in each case.
In the case of `Cc1o[nH]c(=O)c1CCCCC(N)C(=O)O` (stereo not drawn), the EC50 in assay [1], in assay [2] and in assay [4] was over 1000 µM in each case.
As for `N[C@H](CCCC(=O)O)C(=O)O`, the EC50 in assay [1], in assay [2] and in assay [4] was over 1000 µM each time.
In the case of `Cc1onc(O)c1C[C@@H](N)C(=O)O`, the EC50 in assay [5], in assay [6] and in [7] was over 1000 µM throughout.
As for `Cc1o[nH]c(=O)c1C(N)C(=O)O` (stereo not drawn), the IC50 (in assay [8]; in assay [9]; at Glutamate NMDA receptor [11]) was over 100 µM throughout. Further, the EC50 was over 1000 µM in [5], over 1000 µM in [7] and 12 µM on Glutamate NMDA receptor [10].
Regarding `NC(CCCCCC(=O)O)C(=O)O` (stereo not drawn), the EC50 in [1], in assay [2] and in assay [4] was over 1000 µM in each case.
Regarding `Cc1onc(O)c1CCCC(N)C(=O)O` (stereo not drawn), the EC50 is 410 µM in [1], over 1000 µM in assay [2], over 3000 µM in assay [3] and over 1000 µM in assay [4].
For `N[C@@H](CCCC(=O)O)C(=O)O` [(S)-2-AMINOADIPIC ACID], the EC50 in assay [1] is 140 µM; in [2], 35 µM; in [3], over 3000 µM; in assay [4], over 1000 µM.
In the case of `Cc1onc(O)c1C[C@H](N)C(=O)O` [(S)-AMPA], the EC50 was 220 µM in [5], over 3000 µM in assay [12], over 1000 µM in assay [6] and over 1000 µM in assay [7].
`N[C@@H](CC(=O)O)C(=O)O` [ASPARTIC ACID]: the EC50 in assay [1], in [2] and in [4] was over 1000 µM each time.
As for `N[C@H](CC(=O)O)C(=O)O` [D-ASPARTATE], the EC50 in assay [1], in assay [2] and in [4] was over 1000 µM each time.

For orientation: EC50 means the concentration giving half of the maximal effect. Higher therefore signals lower potency in that assay. In general, IC50 refers to the point on the concentration scale where inhibition reaches its midpoint. Read a low IC50 as greater potency.

The record behind these values is ChEMBL document CHEMBL1129268 (J Med Chem, 1996).
